Activity calls are given as the source filed them. No cut-off for these calls is given here.
Legend:
[1] = tested on: Oocyte; assay: Activation of rat GABA alpha-1-beta-2-gamma-2 receptor expressed in xenopus oocytes assessed as potentiation of GABA-induced chloride current at 100 uM after 90 secs by two […] electrode voltage clamp assay; assay type: cell-based
Method in brief: (§1)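 Rat α1, β2, γ2S cRNAs (1:1:10) injected into collagenase-defolliculated Xenopus oocytes, stored at 18 °C in ND96, recorded on days 1–5. Two-microelectrode voltage clamp at −70 mV. Bath: 90 mM NaCl, 1 mM KCl, 1 mM MgCl2, 1 mM CaCl2, 5 mM HEPES, pH 7.4. Cells with maximal currents > 3 μA discarded. Solutions delivered by automated fast perfusion.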

[2] = tested on: Oocyte; assay: Activation of rat GABA alpha-1-beta-2-gamma-2 receptor expressed in xenopus oocytes assessed as potentiation of chloride current at 100 uM after 90 secs by two […] electrode voltage clamp assay; assay type: cell-based; method in brief: as §1
[3] = tested on: Oocyte; assay: Activation of rat GABA alpha-1-beta-2-gamma-2 receptor expressed in xenopus oocytes assessed as potentiation of GABA-induced chloride current at 300 uM after 90 secs by two […] electrode voltage clamp assay; assay type: cell-based; method in brief: as §1
[4] = (§2) Activation of rat GABA alpha-1-beta-2-gamma-2 receptor expressed in xenopus oocytes assessed as potentiation of GABA-induced chloride current after 90 secs by two […] electrode voltage clamp assay; assay type: cell-based; conditions: Oocyte
Method in brief: (§3)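 Xenopus oocytes injected with rat α1, β2, γ2S cRNAs (1:1:10), kept at 18 °C in ND96, recorded days 1–5. Two-electrode voltage clamp at −70 mV in bath containing 90 mM NaCl, 1 mM KCl, 1 mM MgCl2, 1 mM CaCl2, 5 mM HEPES, pH 7.4. Compound (1–300 μM) preapplied 90 s, then coapplied with GABA EC5–10 by fast perfusion. Values n = 3.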

[5] = tested on: Oocyte; assay: as §2; assay type: cell-based; method in brief: as §3
[6] = tested on: Oocyte; assay: Activation of rat GABA alpha-1-beta-2-gamma-2 receptor expressed in xenopus oocytes assessed as potentiation of GABA-induced chloride current at 300 uM after 90 secs by two […] electrode voltage clamp assay relative to control in presence of flumazenil; assay type: cell-based; method in brief: as §1
[7] = Displacement of [3H]-flumazenil from GABAA receptor
[8] = tested on: Oocyte; assay: Activation of rat GABA alpha-1-beta-2-gamma-2 receptor expressed in xenopus oocytes assessed as potentiation of GABA-induced chloride current at 100 uM after 90 secs by two […] electrode voltage clamp assay in presence of 1 uM Diazepam; assay type: cell-based; method in brief: as §1

SMILES	Activity [1] [%]	Activity [2]	Activity [3] [%]	EC50 [4] [µM]	Activity [5]	Activity [6] [%]	IC50 [7] [µM]	Activity [8] [%]
CC(C)CNC(=O)/C=C/C=C/c1ccc2c(c1)OCO2	-10	inactive	–	–	–	–	–	–
O=C(/C=C/C=C/c1ccc2c(c1)OCO2)N1CCCC1	-29	inactive	–	–	–	–	–	–
O=C(CCCC/C=C/c1ccc2c(c1)OCO2)N1CCCCC1	32	inactive	–	–	–	–	–	–
O=C(/C=C/CCc1ccc2c(c1)OCO2)N1CCCCC1 [PIPERANINE]	138	inactive	187	56	Dose-dependent effect	–	–	–
O=C(/C=C/C=C/c1ccc2c(c1)OCO2)N1CCCCC1 [PIPERINE]	226	inactive	302	52	Dose-dependent effect	334	1200	391
